Data set [1] concerns Mus musculus. The data set can be described thus: Subcutaneous metrazole (scMet) test was conducted after Injecting intraperitoneally at the time of peak anticonvulsant in phase II test. Format: functional. The essentials: (§1)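 Phase II testing in male Carworth Farms no. 1 mice, ip dosing in 30% PEG 400 (0.01 mL/g). Groups of 8–16 mice received a range of doses, giving at least three points in 10–90% protection. ED50 with 95% confidence interval was fitted by probit analysis at the time of peak effect. scMet used pentylenetetrazol 85 mg/kg sc.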

A short description of data set [2]: Protective index is the ratio of TD50 and ED50 values obtained in the subcutaneous metrazole (scMet) test. Format: functional. In outline: (§2)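 Protective index = TD50/ED50. Both values are medians from groups of 8–16 animals per dose, with at least three points in the 10–90% effect range, fitted by probit analysis. Each was taken at its own time of peak effect: seizure protection for ED50, neurologic deficit for TD50.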

The species named for data set [3] is Mus musculus. As to the kind of experiment: Time taken to reach peak activity was reported. Format: functional.
Data set [4] is filed under the species Mus musculus. The data set can be described thus: Time taken to reach peak toxicity was reported. Format: organism-based. To be noted: in vivo.
Data set [5] is described as follows: Median toxic dose was measured at time of peak neurologic deficit. Particulars: mouse, in vivo. Format: organism-based. In outline: (§3)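 Mice dosed ip in 30% PEG 400. Minimal neurotoxicity was scored by rotorod at the time of peak neurologic deficit. Groups of 8–16 mice were used, with at least three points in the 10–90% range, and TD50 with 95% confidence interval was derived by probit analysis.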

The subject of data set [6] is Mus musculus. As to the kind of experiment: Subcutaneous metrazole (scMet) test was conducted and median effective dose was determined at the time of peak anticonvulsant and sedative effect. Format: functional. To be noted: sc. In outline:
(§4)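 Pentylenetetrazol (85 mg/kg in mice, 70 mg/kg in rats) was given subcutaneously in the posterior midline as a 0.5% solution. Compounds were in 30% PEG 400, dosed ip in male Carworth Farms no. 1 mice, or orally in mice and Sprague-Dawley rats. ED50 was read at time of peak effect, using groups of 8–16 animals and ≥3 doses giving 10–90% protection. Probit analysis gave 95% confidence intervals.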

For data set [7], the system named is Mus musculus. As to the kind of experiment: Anticonvulsant activity was determined in maximal electroshock seizure test 0.5 h after administration of 300 mg/kg in (mice/rat); no activity or toxicity up to 300 mg/kg. Format: functional, organism-based.
Data set [8] concerns Mus musculus. As to the kind of experiment: Anticonvulsant activity was determined in Subcutaneous metrazole (scMet) test 0.5 h after administration of 300 mg/kg in (mice/rat); no activity or toxicity up to 300 mg/kg. Format: functional, organism-based.
Data set [9] relates to Mus musculus. As to the kind of experiment: Anticonvulsant activity was determined in maximal electroshock seizure test 4.0 h after administration of 300 mg/kg in (mice/rat); no activity or toxicity up to 300 mg/kg. Format: functional, organism-based.
The test system of data set [10] is Mus musculus. As to the kind of experiment: Rotarod test was used to evaluate neurotoxicity in mice. Values are reported after 0.5 h, at 300 mg/kg; no activity or toxicity up to 300 mg/kg. Format: organism-based. Particulars: in vivo.
The test system of data set [11] is Mus musculus. The data set can be described thus: Subcutaneous metrazole (scMet) test was done, 4.0 hr after administration; no activity or toxicity up to 300 mg/kg. Format: functional, organism-based. Set-up: dose 300 mg/kg.
Data set [12] is described as follows: Median toxic dose was measured at time of peak neurologic deficit. Format: […]. The essentials: as §3
For data set [13], the system named is Mus musculus. The data set can be described thus: (§5) Subcutaneous metrazole (scMet) test was conducted and median effective dose was determined at the time of peak anticonvulsant and sedative effect. Format: organism-based. Particulars: in vivo. In outline:
as §4

Data set [14] is described as follows: Anticonvulsant activity was determined by injecting perorally in rats. Protective index is the ratio of TD50 and ED50 values obtained in the maximal electroshock seizure (MES) test. Format: functional. In outline: as §2
For data set [15], the system named is Mus musculus. The data set can be described thus: MES test was performed after Injecting intraperitoneally at the time of peak anticonvulsant effect in phase II test. Format: functional. To be noted: ip. In outline: as §1
For data set [16], the species on record is Rattus norvegicus. As to the kind of experiment: Anticonvulsant activity was determined by injecting perorally in rats. Time taken to reach peak activity was reported. Format: functional. In outline:
(§6)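 Time of peak effect, in hours, was found separately for anticonvulsant activity and for neurotoxicity. ED50 and TD50 were then determined at those times.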

The species entered for data set [17] is Rattus norvegicus. The data set can be described thus: Anticonvulsant activity was determined by injecting perorally in rats. Time taken to reach peak toxicity was reported. To be noted: in vivo, po. Format: organism-based. In outline: as §6
Data set [18] is described as follows: Protective index is the ratio of TD50 and ED50 values obtained in the subcutaneous metrazole (scMet) test in phase II test. Format: functional. The essentials:
as §2

Data set [19] can be described thus: Neurotoxicity was determined by injecting perorally in rats. Format: toxicity, organism-based. Particulars: rat, in vivo, po. In outline: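 Rats dosed orally in 30% PEG 400. Neurotoxicity was assessed by positional sense and gait-and-stance tests at the time of peak deficit. TD50 with 95% confidence interval was derived by probit analysis from at least three dose points in the 10–90% range.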

Data set [20] is described as follows: Neurotoxicity was determined by injecting perorally in mice. Median toxic dose was measured. Format: toxicity, organism-based. To be noted: mouse, in vivo, po. The essentials: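 Mice dosed orally in 30% PEG 400. Neurotoxicity was scored by rotorod at the time of peak neurologic deficit. Groups of 8–16 mice were used, with at least three points in the 10–90% range, and TD50 with 95% confidence interval was derived by probit analysis.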

The species named for data set [21] is Mus musculus. The data set can be described thus: Anticonvulsant activity was determined by injecting perorally in mice.(scMet) test was conducted. Format: functional. In outline: (§7)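 Oral dosing in mice, test solutions in 30% polyethylene glycol 400, 0.01 mL/g body weight. Groups of 8–16 mice received a range of doses until at least three points fell within 10–90% seizure protection.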

Data set [22] can be described thus: Time taken to reach peak toxicity was reported in phase II test. In outline:
(§8)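 Male Carworth Farms no. 1 mice dosed ip in 30% polyethylene glycol 400 (0.01 mL/g). Seizure protection was tested by MES and by sc pentylenetetrazol (85 mg/kg, 0.5% solution, posterior midline); neurotoxicity was tested on the rotorod. Time of peak effect is given in hours. ED50 and TD50 were determined at that time in groups of 8–16 mice.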

The species entered for data set [23] is Mus musculus. The data set can be described thus: Anticonvulsant activity was determined by injecting perorally in mice. Time taken to reach peak toxicity was reported. Particulars: in vivo, po. Format: organism-based. The essentials: as §6
Data set [24] is described as follows: Anticonvulsant activity was determined by injecting perorally in rats. Protective index is the ratio of TD50 and ED50 values obtained in the subcutaneous metrazole (scMet) test. Format: functional. In outline:
as §2

The nature of data set [25]: Time taken to reach peak activity was reported in phase II test. Format: functional. In outline:
as §8

The species entered for data set [26] is Mus musculus. The data set can be described thus: Anticonvulsant activity was determined by injecting perorally in mice. Time taken to reach peak activity was reported. Format: functional. In outline:
as §6

A short description of data set [27]: Median toxic dose was measured at time of peak neurologic deficit in phase II test. Format: organism-based. To be noted: mouse, in vivo. The essentials:
as §3

Data set [28] is described as follows: Protective index is the ratio of TD50 and ED50 values obtained in the maximal electroshock seizure (MES) test in phase II test. Format: functional. The essentials: as §2
Data set [29] is filed under the species Rattus norvegicus. As to the kind of experiment: Anticonvulsant activity was determined by injecting perorally in rats. MES test was performed. Format: functional.
Data set [30] is described as follows: Anticonvulsant activity was determined by injecting perorally in mice. Protective index is the ratio of TD50 and ED50 values obtained in the maximal electroshock seizure (MES) test. Format: functional. The essentials: as §2
Data set [31] in a line: Dose Injected intraperitoneally that causes death 50% of the mice within 24 hr was reported as lethal dose 50. No deaths among eight test animals at 4000 mg/kg after 24 hr in phase III test. Particulars: mouse, in vivo, ip. Format: organism-based. On the set-up: dose 4000 mg/kg, route intraperitoneal.
Data set [32] is filed under the species Rattus norvegicus. The data set can be described thus: Anticonvulsant activity was determined by injecting perorally in rats. (scMet) test was conducted. Format: functional.
Data set [33] is described as follows: Anticonvulsant activity was determined by injecting perorally in mice. Protective index is the ratio of TD50 and ED50 values obtained in the subcutaneous metrazole (scMet) test. Format: functional. The essentials: as §2
Data set [34] is filed under the species Mus musculus. The data set can be described thus: Anticonvulsant activity was determined by injecting perorally in mice. Maximal electroshock seizure test was performed. Format: functional. In outline: as §7
Data set [35] relates to Mus musculus. The description is as §5. Format: functional. To be noted: sc. The essentials: as §4

The source of these data is ChEMBL document CHEMBL1125085, “Synthesis and anticonvulsant activity of some new 2-substituted 3-aryl-4(3H)-quinazolinones” (J Med Chem, 1990).

SMILES strings stand for the structures. Some results are limits rather than exact numbers.

Turning to `COc1ccccc1-n1c(CC(=O)c2ccncc2)nc2ccccc2c1=O`, it took a dose of 42 mg/kg to reach the 50% effect level in the data set on Mus musculus [1] (ED50). In data set [2], the PI came out at 8.8. Moreover, the TPE in the data set filed under Mus musculus [3] turned out to be 2 h; in the data set listed under Mus musculus [4], 0.5 h. This compound displayed a TD50 in [5] of 370 mg/kg.

`CCC1(c2ccccc2)C(=O)NCNC1=O` [PRIMIDONE] came in with an ED50 in the data set on Mus musculus [6] of 58.6 mg/kg.

In the data set with Mus musculus [6], `CCC1(c2ccccc2)C(=O)NC(=O)NC1=O` [PHENOBARBITAL] came in with an ED50 of 13.2 mg/kg.

Consider `Cc1ccc(-n2c(CC(=O)c3cccnc3)nc3ccccc3c2=O)cc1`, for which the Activity result in the data set on Mus musculus [7], in the data set with Mus musculus [8], in the data set with Mus musculus [9], with Mus musculus [10] and in the data set on Mus musculus [11] was “No activity or toxicity up to 300 mg/kg” in each case.

In turn, `Cc1ccccc1-n1c(C)nc2ccccc2c1=O` [METHAQUALONE] returned a TD50 in data set [12] of 55 mg/kg. In the data set with Mus musculus [13], the ED50 was determined as 33.5 mg/kg.

On to `Cc1ccccc1-n1c(CC(=O)c2ccncc2)nc2ccccc2c1=O`, for which the PI in data set [14] is 1.7; in data set [18] it was 5.6; in [24], 1.1; in data set [28] it was 3.8; in data set [30], 2.5; in [33], 4.5. Also, the median effective dose (ED50) was 148 mg/kg with Mus musculus [15]; 100 mg/kg with Mus musculus [1]; 15 mg/kg in the data set filed under Mus musculus [21]; 1.73 mg/kg in the data set filed under Rattus norvegicus [29]; 2.57 mg/kg in the data set filed under Rattus norvegicus [32]; 27.1 mg/kg in the data set filed under Mus musculus [34]. For the same compound, the TPE in the data set listed under Rattus norvegicus [16] was 4 h; in the data set filed under Rattus norvegicus [17], 4 h; in data set [22], 2 h; in the data set listed under Mus musculus [23], 0.5 h; in data set [25], 2 h; in the data set filed under Mus musculus [26], 2 h. Further, the figures for the TD50 in [19], in [20] and in data set [27] were 2.89 mg/kg, 67.6 mg/kg and 561 mg/kg, respectively. In [31], this compound displayed an LD50 at 24 h above 4000 mg/kg.

`CCC1(c2ccccc2)NC(=O)N(C)C1=O` (configuration not stated) [MEPHENYTOIN] had an ED50 in the data set with Mus musculus [35] of 30.5 mg/kg.
